Converted amounts (≈) assume the structure as drawn. The source made the active and inactive calls. No cut-off for these calls is given here.
Key:
[1] = tested on: Mycobacterium tuberculosis; test: Antimycobacterial activity against Mycobacterium tuberculosis H37Rv ATCC 25618 after 10 to 14 days by microplate alamar blue assay; assay type: functional
[2] = tested on: Mycobacterium tuberculosis; test: Antimycobacterial activity against recombinant strain Mycobacterium tuberculosis Rv0341 by firefly luciferase reporter gene assay; assay type: functional, organism-based
Method in brief: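 Recombinant Mtb carrying a promoter fused to firefly luciferase, which is activated and produces light when cell wall biosynthesis is inhibited. High-throughput luminescence read-out.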

[3] = tested on: Mycobacterium tuberculosis; test: Antimycobacterial activity against Mycobacterium tuberculosis H37Rv infected in C3H/HeNCrlBR mouse assessed as prevention of body weight loss at 10 mg/kg, po administered 7 days after infection for 2 weeks measured after 10 to 15 days relative to control; assay type: functional, organism-based; set-up: dose 10 mg/kg
Method in brief: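 Treatment began 7 days after infection: oral gavage once daily at 10 mg/kg for 2 wk. Body weights tracked from day 0 through day 21 and compared with uninfected mice and infected placebo-treated mice. Mortality was followed after therapy ended.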

[4] = tested on: Mycobacterium tuberculosis; test: Antimycobacterial activity against Mycobacterium tuberculosis pSMT1 infected in mouse J774A.1 ATCC TIB-67 cells assessed as viable bacterial count at 4 ug/ml for 4 days followed by 3 days incubation in drug-free medium by luciferase reporter gene assay; assay type: functional
[5] = tested on: Mycobacterium tuberculosis; test: Antimycobacterial activity against Mycobacterium tuberculosis pSMT1 infected in mouse J774A.1 ATCC TIB-67 cells assessed as inhibition of intracellular bacterial growth at MIC for 4 days followed by 3 days incubation in drug-free medium by luciferase reporter gene assay; assay type: functional
[6] = tested on: Mycobacterium tuberculosis; test: Antimycobacterial activity against Mycobacterium tuberculosis pSMT1 infected in mouse J774A.1 ATCC TIB-67 cells assessed as viable bacterial count at 0.125 ug/ml for 4 days followed by 3 days incubation in drug-free medium by luciferase reporter gene assay; assay type: functional
Method in brief: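 Mtb-infected J774A.1 mouse macrophages exposed to drug for 4 days, then medium replaced with drug-free medium and cultures incubated 3 more days. Triplicate wells lysed on day 0 and day 7 and viable bacteria measured as relative light units. Isoniazid control at 0.125 μg/ml.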

[7] = tested on: J774.A1; test: Cytotoxicity against mouse J774A1 cells assessed as cell aggregation at 4 ug/ml; assay type: cell-based

Compound: c1ccc(CC2CCN(CC3CCN(CC45CC6CC(CC(C6)C4)C5)CC3)CC2)cc1
- MIC [1]: 10 µg/mL (≈ 23.8 µM)

Compound: CC(C)=CCC/C(C)=C/CN1CCC(CN2CCC(Cc3ccccc3)CC2)CC1
- MIC [1]: 20 µg/mL (≈ 48.9 µM)

Compound: c1ccc(CC2CCN(CC3CCN(CC(c4ccccc4)c4ccccc4)CC3)CC2)cc1
- MIC [1]: 11 µg/mL (≈ 24.3 µM)

Compound: OC1CCN(CC2CCN(C3C4CC5CC(C4)CC3C5)CC2)CC1 (stereo not drawn)
- Activity [2]: Active
- Activity [1]: Active

Compound: OCC1CCCN(CC2CCN(CC(c3ccccc3)c3ccccc3)CC2)C1 (stereo not drawn)
- MIC [1]: 40 µg/mL (≈ 102 µM)

Compound: OC1CCN(CC2CCN(CCOc3ccccc3)CC2)CC1
- MIC [1]: 8 µg/mL (≈ 25.1 µM)

Compound: OC1CCN(CC2CCN(CCC34CC5CC(CC(C5)C3)C4)CC2)CC1
- MIC [1]: 15 µg/mL (≈ 41.6 µM)

Compound: OC1CCN(CC2CCN(CC3CCCCCC3)CC2)CC1
- MIC [1]: 14 µg/mL (≈ 45.4 µM)

Compound: OC1CCN(CC2CCN(CC34CC5CC(CC(C5)C3)C4)CC2)CC1
- Activity [3]: Active
- Activity [4]: 354 RLU
- Activity [2]: Active
- inhibition (INH) [5]: >90%
- Activity [1]: Active
- MIC [1]: 4 µg/mL (≈ 11.5 µM)

Compound: NNC(=O)c1ccncc1 [ISONIAZID]
- Activity [6]: 4 RLU

Compound: CCC(CN1CCC(CN2CCC(O)CC2)CC1)c1ccccc1 (stereo not drawn)
- MIC [1]: 8 µg/mL (≈ 24.2 µM)

Compound: OC1CCN(CC2CCN(CC(c3ccccc3)c3ccccc3)CC2)CC1
- Activity [7]: Toxic
- Activity [3]: Active
- Activity [2]: Active
- Activity [1]: Active
- MIC [1]: 4 µg/mL (≈ 10.6 µM)

Compound: c1ccc(CC2CCN(CC3CCN(CCC45CC6CC(CC(C6)C4)C5)CC3)CC2)cc1
- MIC [1]: 5 µg/mL (≈ 11.5 µM)

Reference: ChEMBL document CHEMBL1821655, “Identification of SQ609 as a lead compound from a library of dipiperidines” (Bioorg Med Chem Lett, 2011)
